Source: PubChem (several laboratories)
Only some compounds are listed: those with a hit (about 3.8% of all), similar ones and a draw of the others.
MrgX1 antag: antagonists of human MrgX1 receptor | Q96LB2 | MRGX1-HEK293 calcium flux, Fluo-4, BAM8-22 antagonism; active compounds read low | B-score at 10 µM | 310,000 tested, 1.3% active | AID 588676;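 active = calcium-response B-score plate-corrected more than 3 library SD below zero, starting fluorescence within 5 deviations, no agonist response on first addition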;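 also: peak minus trough fluorescence over baseline after final BAM8-22 challenge near maximal dose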
Target sequence (Q96LB2 whole entry, looked up): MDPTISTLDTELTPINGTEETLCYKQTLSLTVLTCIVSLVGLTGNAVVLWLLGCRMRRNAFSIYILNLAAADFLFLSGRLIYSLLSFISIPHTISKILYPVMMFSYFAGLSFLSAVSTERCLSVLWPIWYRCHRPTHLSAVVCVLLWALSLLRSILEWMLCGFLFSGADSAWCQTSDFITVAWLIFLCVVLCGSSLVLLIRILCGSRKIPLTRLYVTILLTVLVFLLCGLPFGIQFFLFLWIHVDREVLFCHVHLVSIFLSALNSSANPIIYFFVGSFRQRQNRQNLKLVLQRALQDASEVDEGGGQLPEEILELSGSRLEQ
Lipid droplet: hepatic lipid droplet formation modulation; AML12 mouse hepatocytes, oleate lipid droplets, BODIPY imaging; inhibition, % at 6.5 µM; 240,000 tested, 0.4% active; AID 1656;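 active = lipid droplet intensity inhibited by at least 50%, with more than 500 cells counted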
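Test system: AML12 hepatocytes (mouse); reagent: oleate loading, 100 µM; dosing: one dose, 6.5 µM compound; incubation: overnight exposure; signal: fluorescence imaging, 20x objective, two fields per well; read-out basis: % inhibition of corrected integrated BODIPY droplet signal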
MrgX1 PAM: human MrgX1 positive allosteric modulation, primary screen; Q96LB2; MrgX1-HEK293, Fluo-4 calcium flux, FDSS; active compounds read high; B-score at 10 µM; 310,000 tested, 0.63% active;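 active = plate-corrected calcium response at least 3 library SD above typical, normal starting fluorescence, not activating the receptor alone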;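 also: compound read alongside a low EC10 to EC30 dose of BAM8-22 agonist; peak minus trough fluorescence over baseline measured at the second addition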
RGS4 pot: RGS4 potentiation or activation; 310,000 tested, 0.92% active; HEK293 M3R/inducible RGS4, carbachol calcium flux Fluo4; active compounds read low; AID 463111; B-score at 10 µM;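 active = B-score of the integrated calcium signal more than 4 SD below the library mean, with starting fluorescence not abnormally high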;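 also: negative B-score means reduced calcium response which marks RGS4 activation or potentiation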
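Material: Inducible-RGS4 HEK293 cells carrying M3 receptor; also added: carbachol at ECmax as muscarinic agonist stimulus; incubation: compound preincubation 20 min at room temperature before agonist; signal: Fluo4-AM (2 µM) calcium-flux fluorescence, kinetic read; measure: integrated calcium ratio converted to B score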
MrgX1 agonist: activates human MrgX1 receptor signaling; Q96LB2; MrgX1-HEK293 cells, Fluo-4 calcium fluorescence, agonist mode; active compounds read high; B-score at 10 µM; 310,000 tested, 0.44% active;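 active = calcium response B-score plate-corrected fluorescence ratio at least 3 library SD, with starting fluorescence B-score inside 5 SD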
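times = overnight plating, then 30 min 37 °C plus 30 min room-temperature dye loading | assay system = stable human MrgX1 HEK293 cell line | input = fifteen thousand cells per well | signal = kinetic calcium dye fluorescence, Fluo-4 NW | dosing = compound delivered in addition one of three | read-out = B-scored fluorescence response ratio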
RGS4 block: human RGS4 inhibition. P49798. HEK293 M3R/RGS4 inducible, Fluo-4 calcium flux; active compounds read high; triggered by carbachol at its EC20. B-score at 10 µM. 310,000 tested, 0.45% active. AID 463165;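 active = B-score, a plate-corrected calcium signal, over three deviations above library mean, with baseline fluorescence within five deviations of library mean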;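 also: RGS4 expression induced by doxycycline in cells with stable M3 receptor; B-score is computed from the integrated fluorescence ratio over baseline after carbachol; higher B-score means a larger calcium signal and so more RGS4 inhibition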
Target sequence (P49798 whole entry, looked up): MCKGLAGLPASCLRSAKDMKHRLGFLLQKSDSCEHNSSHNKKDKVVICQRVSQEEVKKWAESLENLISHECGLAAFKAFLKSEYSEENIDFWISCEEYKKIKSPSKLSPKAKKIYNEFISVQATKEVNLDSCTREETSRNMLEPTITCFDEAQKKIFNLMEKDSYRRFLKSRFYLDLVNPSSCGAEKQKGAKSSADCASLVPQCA
RGS4 inh valid: validation of RGS4 inhibitors; shares compounds with RGS4 block; calcium response, % at 10 µM; HEK293 M3R/RGS4, carbachol calcium Fluo-4 fluorescence; carbachol added at its EC20; 0 = buffer wells, 100 = carbachol control; 1,700 tested, 65% active;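 active = duplicate-averaged calcium response above the buffer-only control mean plus 5 SD of those controls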;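 also: integrated fluorescence ratio F max minus min over baseline F0; higher response in RGS4-induced cells means RGS4 inhibition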
M3R Ca ctr: counter-screen for RGS4 inhibitors: effect in non-induced cells; shares compounds with RGS4 block; HEK293 M3R non-induced, carbachol calcium Fluo-4; submaximal (EC20) carbachol stimulus; buffer wells 0%, carbachol control wells 100%; 1,900 tested, 20% active; activity (percent), % at 10 µM; call rule not given here;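 also: RGS4 induction absent so cells express M3R without RGS4; higher means more calcium signal and flags a non-specific hit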
M3R basal Ca ctr: second RGS4 inhibitor counter-screen in uninduced cells lacking carbachol | shares compounds with RGS4 block | HEK293 M3R/RGS4 non-induced, Fluo-4 calcium, no carbachol; normalised: buffer wells 0%, carbachol wells 100% | calcium response (agonist-mode artifact), % at 10 µM | 1,900 tested, 22% active;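 active = duplicate-averaged calcium rise in uninduced cells above buffer wells' mean plus 5 SD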
Numbers stand for hits.

Screening Cc1ccc(C2CC(c3cccs3)=NN2S(=O)(=O)c2ccc(C)cc2)cc1 (stereo not drawn) returned MrgX1 antag inactive, Lipid droplet inactive, MrgX1 PAM inactive, RGS4 pot inactive, MrgX1 agonist inactive, RGS4 block inactive, M3R Ca ctr inactive and M3R basal Ca ctr 32%.
For O=Cc1ccc(-n2nncc2-c2ccc([N+](=O)[O-])cc2)cc1 the results were MrgX1 antag inactive, Lipid droplet inactive, MrgX1 PAM inactive, RGS4 pot inactive, MrgX1 agonist inactive, RGS4 block 7.4, RGS4 inh valid 42%, M3R Ca ctr 66% and M3R basal Ca ctr inactive.
COc1ccc(/C=c2\sc3nc(-c4ccccc4OC)nn3c2=O)c(OC)c1 was read as MrgX1 antag inactive, Lipid droplet inactive, MrgX1 PAM inactive, RGS4 pot inactive, MrgX1 agonist inactive and RGS4 block inactive.
`COc1ccc(-n2nc(C(=O)NCC(=O)NCC3COc4ccccc4O3)c3ccccc3c2=O)cc1` (stereo not drawn) gave MrgX1 antag inactive, Lipid droplet inactive, MrgX1 PAM inactive, RGS4 pot inactive, MrgX1 agonist inactive and RGS4 block inactive.
`CCSc1nc2ccccc2n1C(=O)/C=C\c1ccc(OC)c(OC)c1` gave MrgX1 antag inactive, MrgX1 PAM inactive, RGS4 pot inactive, MrgX1 agonist inactive, RGS4 block 13.6, RGS4 inh valid 21.5%, M3R Ca ctr 75.5% and M3R basal Ca ctr 7.5%.
Screening O=C(/C=C/c1cccc(O)c1)c1cccnc1 returned MrgX1 antag inactive, Lipid droplet inactive, MrgX1 PAM inactive, RGS4 pot inactive, MrgX1 agonist inactive, RGS4 block 5.76, RGS4 inh valid 8.5%, M3R Ca ctr inactive and M3R basal Ca ctr 10.5%.
O=C(Cn1cnc2c(nnn2Cc2ccc(F)cc2)c1=O)NCC1CCCO1 (stereo not drawn) was read as MrgX1 antag inactive, Lipid droplet inactive, MrgX1 PAM inactive, RGS4 pot inactive, MrgX1 agonist inactive and RGS4 block inactive.
Screening CC1=NN(c2ccc(C(=O)O)cc2)C(=O)/C1=C\c1ccc(OC(=O)c2cccs2)cc1 returned MrgX1 antag inactive, Lipid droplet inactive, MrgX1 PAM inactive, RGS4 pot inactive, MrgX1 agonist inactive, RGS4 block 13, RGS4 inh valid 24%, M3R Ca ctr inactive and M3R basal Ca ctr inactive.
COc1ccc(O)c(-c2cc(-c3ccccc3[N+](=O)[O-])[nH]n2)c1 was read as MrgX1 antag inactive, Lipid droplet inactive, MrgX1 PAM inactive, RGS4 pot inactive, MrgX1 agonist inactive, RGS4 block 6.4, RGS4 inh valid 9.5%, M3R Ca ctr inactive and M3R basal Ca ctr inactive.
Screening O=C(NC1CCCC1)c1ccccc1OCc1ccccc1 returned MrgX1 antag inactive, Lipid droplet inactive, MrgX1 PAM inactive, RGS4 pot inactive, MrgX1 agonist inactive and RGS4 block inactive.
Screening Cc1cccc(N2C(=O)/C(=C\c3ccc(C(=O)O)cc3)c3ccccc3C2=O)c1 returned MrgX1 antag inactive, Lipid droplet inactive, MrgX1 PAM inactive, RGS4 pot inactive, MrgX1 agonist inactive, RGS4 block 10, RGS4 inh valid 38%, M3R Ca ctr inactive and M3R basal Ca ctr inactive.
`O=S(=O)(NC1CCCCC1N1CCOCC1)c1ccc(Cl)cc1` (stereo not drawn) gave MrgX1 antag inactive, Lipid droplet inactive, MrgX1 PAM inactive, RGS4 pot inactive, MrgX1 agonist inactive and RGS4 block inactive.
For COc1ccc2[nH]c3c(c2c1)CCn1c-3nc2sc(C(=O)Nc3ccccc3)c(C)c2c1=O the results were Lipid droplet inactive.
Screening CCn1c(N)nc2ccccc21 returned MrgX1 antag inactive, MrgX1 PAM inactive, RGS4 pot inactive, MrgX1 agonist inactive and RGS4 block inactive.
`COc1cc(OC)cc(C(=O)N2CCC(N3CCCCCC3)CC2)c1` gave MrgX1 antag inactive, Lipid droplet inactive, MrgX1 PAM inactive, RGS4 pot inactive, MrgX1 agonist inactive and RGS4 block inactive.
For Cc1ccc(Nc2nc(N)nc(CN3CCN(Cc4ccc5c(c4)OCO5)CC3)n2)cc1C the results were Lipid droplet inactive, RGS4 pot inactive, RGS4 block inactive, RGS4 inh valid inactive, M3R Ca ctr inactive and M3R basal Ca ctr inactive.
Screening CCn1nc(CC(=O)Nc2ccc(-n3cnnn3)c(C)c2)c2ccccc2c1=O returned MrgX1 antag inactive, MrgX1 PAM inactive, RGS4 pot inactive, MrgX1 agonist inactive and RGS4 block inactive.
Screening COc1ccc2c(c1)C(=NNc1ccc(C(=O)O)cc1)c1cc(OC)ccc1-2 returned MrgX1 antag inactive, Lipid droplet inactive, MrgX1 PAM inactive, RGS4 pot inactive, MrgX1 agonist inactive, RGS4 block 6.69, RGS4 inh valid 22.5%, M3R Ca ctr inactive and M3R basal Ca ctr inactive.
`C[N+]1(CC(=O)OCCCc2ccccc2)CCCCC1` gave MrgX1 antag inactive, Lipid droplet inactive, MrgX1 PAM inactive, RGS4 pot inactive, MrgX1 agonist inactive and RGS4 block inactive.
For Cc1ccccc1NC(=O)C1C2CCCCC21 (stereo not drawn) the results were MrgX1 antag inactive, Lipid droplet inactive, MrgX1 PAM inactive, RGS4 pot inactive, MrgX1 agonist inactive and RGS4 block inactive.
Screening Cc1ccc(S(=O)(=O)c2ccc(C)cc2)cc1 returned MrgX1 antag inactive, Lipid droplet inactive, MrgX1 PAM inactive, RGS4 pot inactive, MrgX1 agonist inactive and RGS4 block inactive.
`CCCCc1nc2n[nH]c(N)c2c2c1CSC(C)(C)C2` gave MrgX1 antag inactive, Lipid droplet inactive, MrgX1 PAM inactive, RGS4 pot inactive, MrgX1 agonist inactive, RGS4 block 4.7, RGS4 inh valid inactive, M3R Ca ctr inactive and M3R basal Ca ctr inactive.
For COc1ccccc1N1CCN(C2CCN(C(=O)COc3ccccc3)CC2)CC1 the results were MrgX1 antag inactive, Lipid droplet inactive, MrgX1 PAM inactive, RGS4 pot inactive, MrgX1 agonist inactive and RGS4 block inactive.
